Activity calls are given as the source filed them. No cut-off for these calls is given here.

For data set [1], the target named is T1, Nuclear receptor subfamily 1 group I member 2 (Homo sapiens, UniProt O75469).
T1 sequence (O75469 whole entry): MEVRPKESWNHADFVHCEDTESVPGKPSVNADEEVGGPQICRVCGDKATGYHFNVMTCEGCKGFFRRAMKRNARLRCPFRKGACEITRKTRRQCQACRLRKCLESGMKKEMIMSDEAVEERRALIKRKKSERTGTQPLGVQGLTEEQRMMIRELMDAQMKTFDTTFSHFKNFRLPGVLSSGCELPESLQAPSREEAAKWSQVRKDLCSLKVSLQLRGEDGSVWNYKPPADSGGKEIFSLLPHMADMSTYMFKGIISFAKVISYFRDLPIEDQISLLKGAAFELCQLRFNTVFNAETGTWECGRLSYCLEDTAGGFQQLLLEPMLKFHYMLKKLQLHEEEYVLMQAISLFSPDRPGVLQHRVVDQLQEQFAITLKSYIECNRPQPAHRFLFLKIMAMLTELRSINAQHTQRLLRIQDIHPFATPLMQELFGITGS
Nature of the data set: Antagonist activity at full length human PXR transfected in human HepG2 cells assessed as reduction in rifaximin-induced receptor transactivation at 50 uM after 18 hrs by luciferase reporter assay. The class given is cell-based. The conditions noted are these: hepg2, 18 h. In a few lines:
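HepG2 (5 × 10⁴ cells/well, MEM/10% FBS) transiently transfected with full-length human PXR, RXR, PXRE-luciferase reporter and Renilla vectors, then treated 18 h with rifaximin (10 μM) plus compound (50 μM). Luciferase read-out normalised as RLU/Renilla RRU; p < 0.05 significance.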

The target in data set [2] is T1, Nuclear receptor subfamily 1 group I member 2. Nature of the data set: Antagonist activity at full length human PXR transfected in human HepG2 cells assessed as reduction in rifaximin-induced receptor transactivation after 18 hrs by luciferase reporter assay. The conditions noted are these: for inhibition (INH): human, hepg2, 18 h. The class given is cell-based. In a few lines: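 Rifaximin-stimulated (10 μM) HepG2 transiently co-transfected with 75 ng pSG5-hPXRT1, 75 ng pSG5-RXR, 250 ng pGL3(henance)PXRE reporter and 100 ng pGL4.70-Renilla, then co-treated 18 h with compound at 10, 25 and 50 μM. Firefly luciferase RLU divided by Renilla RRU to normalise transfection efficiency; IC50 taken from concentration-response curve.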
A general note: In a reporter assay the amount or activity of a reporter protein is the signal.

Data set [3] has the same target. Nature of the data set: Antagonist activity against PXR in human HepG2 cells assessed as inhibition of rifaximin-induced CYP3A4 gene expression at 25 uM after 18 hrs by quantitative real-time PCR analysis. The class given is cell-based. The conditions noted are these: hepg2, 18 h. (In general: Quantitative PCR measures a nucleic acid by following its amplification.)

Data set [4] has the same target. Nature of the data set: Activity at PXR in human HepG2 cells assessed as up regulation of rifaximin-induced PXR gene expression at 25 uM after 18 hrs by quantitative real-time PCR analysis. To be noted: hepg2, 18 h.
The test system of data set [5] is HepG2. Nature of the data set: Toxicity in human HepG2 cells expressing human full-length PXR assessed as reduction in cell viability at 50 uM. The conditions noted are these: hepg2, 50 µM. The class given is cell-based.
Data set [6] addresses T1, Nuclear receptor subfamily 1 group I member 2. The data set is described as follows: Antagonist activity at PXR (unknown origin).
For data set [7] the target is unchanged. The data set is described as follows: Transactivation of full length human PXR transfected in human HepG2 cells after 18 hrs by luciferase reporter assay relative to rifaximin. The class given is cell-based. In a few lines:
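In HepG2 transfected with hPXR, RXR, PXRE-luciferase and Renilla plasmids, cells were exposed 18 h to compound at 10 μM, or at 10, 25 and 50 μM for EC50 determination, alongside rifaximin (10 μM) as reference agonist. Firefly signal normalised to Renilla.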

The test system of data set [8] is HepG2. Nature of the data set: Up regulation of full length PXR expression in human HepG2 cells at 10 uM after 18 hrs by quantitative real-time PCR analysis. The class given is functional, cell-based.
Data set [9] deals with T1, Nuclear receptor subfamily 1 group I member 2. The data set is described as follows: Transactivation of PXR in human HepG2 cells assessed as up regulation of CYP3A4 gene expression at 10 uM after 18 hrs by quantitative Real-time PCR analysis. The conditions noted are these: hepg2, 18 h. The class given is cell-based.
Data set [10] can be described thus: Solubility of the compound. The class given is physicochemical.

Consider `CC/C(=C(/CC)c1ccc(O)cc1)c1ccc(O)cc1` [DIETHYLSTILBESTROL], for which the results for the “inhibition (INH)” value in data set [1], in [2] and in [3] were “Active”, “Dose-dependent effect” and “Active”, respectively. The IC50 in [2] turned out to be 14.6 µM. For the same compound, the result in data set [4] was Active.
Regarding `CC/C(=C(/CC)c1ccc(OCCCO)cc1)c1ccc(OCCCO)cc1`, the Activity result in [5] is reported as “Toxic”.
The compound `Cc1cc(-c2onc(C)c2C(=O)Sc2ccccc2)no1` returned an IC50 in data set [6] of 0.85 µM.
With `CC/C(=C(/CC)c1ccc(OCCCOS(=O)(=O)[O-])cc1)c1ccc(OCCCOS(=O)(=O)[O-])cc1.[Na+].[Na+]`, in data set [1], the “inhibition (INH)” value is listed as “Not Active”.
In the case of `CO[C@H]1/C=C/O[C@@]2(C)Oc3c(C)c(O)c4c(O)c(c5c(nc6cc(C)ccn65)c4c3C2=O)NC(=O)/C(C)=C\C=C\[C@H](C)[C@H](O)[C@@H](C)[C@@H](O)[C@@H](C)[C@H](OC(C)=O)[C@@H]1C` [RIFAXIMIN], in [7], the EC50 came out at 11.2 µM. Further, in data set [8], the outcome was Active.
On to `CC/C(=C(/CC)c1ccc(OS(=O)(=O)[O-])cc1)c1ccc(OS(=O)(=O)[O-])cc1.[Na+].[Na+]`, for which, in data set [1], the “inhibition (INH)” value is recorded as “Not Active”.
Same read-out and setting: the entry for `CC/C(=C(/CC)c1ccc(OCCCOC(C)=O)cc1)c1ccc(OCCCOC(C)=O)cc1` is “Active”.
As to `CC/C(=C(/CC)c1ccc(OCCO)cc1)c1ccc(OCCO)cc1`, the results for the “inhibition (INH)” value in data set [1], in data set [2] and in data set [3] were “Active”, “Dose-dependent effect” and “Active”, respectively. Moreover, the IC50 in data set [2] was 27.4 µM. In [4], the result was Active.
In data set [7], `CC/C(=C(/CC)c1ccc(OC)cc1)c1ccc(OC)cc1` returned an EC50 of 10.5 µM. Also, the outcome in [8] was Active. The outcome in data set [9] was Active.
For `CC/C(=C(/CC)c1ccc(OCCCCOC(C)=O)cc1)c1ccc(OCCCCOC(C)=O)cc1`, the solubility result in data set [10] is “Insoluble”.
Regarding `CC/C(=C(/CC)c1ccc(OCCCCOS(=O)(=O)[O-])cc1)c1ccc(OCCCCOS(=O)(=O)[O-])cc1.[Na+].[Na+]`, the “inhibition (INH)” value in data set [1] is listed as “Not Active”.
As for `CC/C(=C(/CC)c1ccc(OCCOS(=O)(=O)[O-])cc1)c1ccc(OCCOS(=O)(=O)[O-])cc1.[Na+].[Na+]`, the “inhibition (INH)” value in data set [1] is on record as “Not Active”.
As to `CC/C(=C(/CC)c1ccc(OCCCCO)cc1)c1ccc(OCCCCO)cc1`, in data set [5], the Activity result is “Toxic”.
With `CC/C(=C(/CC)c1ccc(OCCOC(C)=O)cc1)c1ccc(OCCOC(C)=O)cc1`, the “inhibition (INH)” value in data set [1] is reported as “Active”.

Usually IC50 stands for the concentration that gives 50% inhibition. A word on the EC50: it is the midpoint of the concentration-response curve. A lower EC50 goes with a more potent agent.

These data come from ChEMBL document CHEMBL3632562, “Diethylstilbestrol-scaffold-based pregnane X receptor modulators” (Eur J Med Chem, 2015).
